Measurements from ChEMBL document CHEMBL4312006, “A novel chalcone derivative as Nrf2 activator attenuates learning and memory impairment in a scopolamine-induced mouse model” (Eur J Med Chem, 2020).
Structures can show the parent of a compound that is named as a salt.

What was measured:
[1] = target: Keap1/Nrf2 (Homo sapiens, UniProt Q14145+Q16236); assay: Activation of NRF2 in human U2OS cells co-expressing Keap1 (unknown origin) assessed as induction of NRF2 translocation to nucleus incubated for 6 hrs by beta-galactosidase based chemiluminescent assay; type: cell-based
Chain of Keap1/Nrf2 (Q16236 whole entry): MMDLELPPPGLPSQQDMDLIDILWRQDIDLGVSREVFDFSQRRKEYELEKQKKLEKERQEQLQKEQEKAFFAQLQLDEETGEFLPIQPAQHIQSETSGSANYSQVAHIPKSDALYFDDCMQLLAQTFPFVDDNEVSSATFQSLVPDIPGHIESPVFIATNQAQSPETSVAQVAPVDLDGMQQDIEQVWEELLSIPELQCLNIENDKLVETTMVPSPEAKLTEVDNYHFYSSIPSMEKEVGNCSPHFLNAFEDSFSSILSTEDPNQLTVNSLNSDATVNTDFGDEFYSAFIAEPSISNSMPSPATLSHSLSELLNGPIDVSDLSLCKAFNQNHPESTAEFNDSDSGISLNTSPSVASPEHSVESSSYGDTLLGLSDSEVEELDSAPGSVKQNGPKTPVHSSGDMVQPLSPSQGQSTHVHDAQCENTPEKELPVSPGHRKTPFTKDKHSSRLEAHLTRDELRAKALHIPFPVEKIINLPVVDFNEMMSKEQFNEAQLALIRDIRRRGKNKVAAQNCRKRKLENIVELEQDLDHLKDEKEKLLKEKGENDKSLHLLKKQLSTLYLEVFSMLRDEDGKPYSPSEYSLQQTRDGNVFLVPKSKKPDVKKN
Chain of Keap1/Nrf2 (Q14145 whole entry): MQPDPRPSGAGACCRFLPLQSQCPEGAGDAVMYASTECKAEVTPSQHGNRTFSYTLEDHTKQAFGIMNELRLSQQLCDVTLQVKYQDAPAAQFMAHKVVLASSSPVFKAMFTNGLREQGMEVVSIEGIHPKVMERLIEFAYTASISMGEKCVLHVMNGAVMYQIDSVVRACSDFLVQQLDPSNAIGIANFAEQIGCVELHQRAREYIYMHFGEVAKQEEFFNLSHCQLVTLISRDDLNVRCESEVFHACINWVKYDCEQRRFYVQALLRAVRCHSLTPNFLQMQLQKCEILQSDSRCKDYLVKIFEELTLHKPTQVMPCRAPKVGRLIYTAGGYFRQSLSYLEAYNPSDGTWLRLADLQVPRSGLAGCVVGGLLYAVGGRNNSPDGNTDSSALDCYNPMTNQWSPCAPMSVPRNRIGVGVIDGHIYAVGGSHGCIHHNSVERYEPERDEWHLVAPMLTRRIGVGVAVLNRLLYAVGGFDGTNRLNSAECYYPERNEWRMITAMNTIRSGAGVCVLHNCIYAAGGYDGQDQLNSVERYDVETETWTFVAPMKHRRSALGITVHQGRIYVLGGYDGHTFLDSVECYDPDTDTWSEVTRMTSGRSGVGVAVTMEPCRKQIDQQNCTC
Summary of the method: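 PathHunter U2OS cells engineered to co-express enzyme donor-tagged NRF2 and nuclear-localized enzyme acceptor; Nrf2 nuclear translocation reconstitutes β-galactosidase. Cells in 96-well plates exposed to a range of compound concentrations for 6 h at room temperature (20–23 °C), then 1 h with detection reagent in the dark; chemiluminescence (RLU) read. EC50 from concentration-response curve, mean ± SEM, triplicate.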

[2] = target: T1, Nuclear factor erythroid 2-related factor 2 (Mus musculus) (UniProt Q60795); assay: Activation of NRF2 in mouse BV2 cells assessed as upregulation of HO1 at 20 uM by ELISA relative to control; type: cell-based
T1 sequence (whole entry): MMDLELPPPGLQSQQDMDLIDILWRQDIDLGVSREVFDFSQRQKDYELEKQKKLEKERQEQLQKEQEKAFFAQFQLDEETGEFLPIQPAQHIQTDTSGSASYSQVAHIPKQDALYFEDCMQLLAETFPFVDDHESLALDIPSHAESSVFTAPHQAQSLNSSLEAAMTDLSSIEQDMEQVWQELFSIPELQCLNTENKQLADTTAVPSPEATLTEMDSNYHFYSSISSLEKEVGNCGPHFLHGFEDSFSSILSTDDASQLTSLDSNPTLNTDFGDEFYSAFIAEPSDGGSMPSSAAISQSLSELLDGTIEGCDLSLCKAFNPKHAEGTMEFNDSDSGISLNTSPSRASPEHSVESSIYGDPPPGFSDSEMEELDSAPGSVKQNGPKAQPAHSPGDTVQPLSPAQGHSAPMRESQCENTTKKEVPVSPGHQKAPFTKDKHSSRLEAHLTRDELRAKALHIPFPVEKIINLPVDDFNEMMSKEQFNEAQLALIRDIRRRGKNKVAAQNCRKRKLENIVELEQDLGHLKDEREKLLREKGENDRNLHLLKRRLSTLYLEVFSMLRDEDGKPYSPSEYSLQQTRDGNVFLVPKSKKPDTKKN

Row | EC50 [1] | Activity [2] | Structure (SMILES)
1 | > 5000 nM | – | O=C(/C=C/c1cccnc1)c1ccc(OCCCN2CCOCC2)cc1
2 | 2420 nM | – | O=C(/C=C/c1ccccc1Cl)c1ccc(OCCCN2CCOCC2)cc1
3 | 1120 nM | – | CN(C)C(=O)COc1ccc(C(=O)/C=C/c2ccccc2C(F)(F)F)cc1
4 | 1720 nM | < 200% | COc1ccccc1/C=C/C(=O)c1cccc(OCCCN2CCOCC2)c1
5 | 3330 nM | 217% | COc1ccccc1/C=C/C(=O)c1ccc(OCCCN2CCN(C)CC2)cc1
6 | 2580 nM | – | COc1cccc(/C=C/C(=O)c2ccc(OCCCN3CCOCC3)cc2)c1
7 | 5520 nM | 146% | COc1ccccc1/C=C/C(=O)c1ccccc1OCCCN1CCOCC1
8 | 2060 nM | – | O=C(/C=C/c1cccc(C(F)(F)F)c1)c1ccc(OCCCN2CCOCC2)cc1
9 | 2300 nM | – | O=C(/C=C/c1ccccc1C(F)(F)F)c1cccc(OCCCN2CCOCC2)c1
10 | 1630 nM | 345% | COc1ccccc1/C=C/C(=O)c1ccc(OCCCN2CCOCC2)cc1
11 | > 5000 nM | 112% | O=C(/C=C/c1ccccn1)c1ccc(OCCCN2CCOCC2)cc1
12 | 1390 nM | – | O=C(/C=C/c1ccccc1Cl)c1ccc(OCCCN2CCCC2)cc1
13 | 1460 nM | – | COc1ccccc1/C=C/C(=O)c1ccc(OCC(=O)N(C)C)cc1
14 | 5110 nM | – | COC(=O)/C=C/C(=O)OC [DIMETHYL FUMARATE]
15 | 1100 nM | – | CN(C)C(=O)COc1ccc(C(=O)/C=C/c2ccccn2)cc1
16 | 6970 nM | 166% | COc1ccc(/C=C/C(=O)c2ccc(OCCCN3CCOCC3)cc2)cc1
17 | 2840 nM | – | O=C(/C=C/c1ccccc1Cl)c1cccc(OCCCN2CCOCC2)c1
18 | 1360 nM | 351% | O=C(/C=C/c1ccccc1C(F)(F)F)c1ccc(OCCCN2CCOCC2)cc1
19 | 1230 nM | – | O=C(/C=C/c1ccccn1)c1ccc(OCC(=O)N2CCOCC2)cc1
20 | 990 nM | 289% | COc1ccccc1/C=C/C(=O)c1ccc(OCCCN2CCCC2)cc1
21 | 1060 nM | – | O=C(/C=C/c1ccccc1C(F)(F)F)c1ccc(OCC(=O)N2CCOCC2)cc1
22 | > 1000 nM | – | O=C(/C=C/c1ccccc1C(F)(F)F)c1ccc(OCCCN2CCCC2)cc1
23 | 1460 nM | – | CN(C)C(=O)COc1ccc(C(=O)/C=C/c2cccnc2)cc1
24 | 1770 nM | – | COc1ccccc1/C=C/C(=O)c1ccc(OCC(=O)N2CCOCC2)cc1
25 | 2430 nM | – | O=C(/C=C/c1ccc(C(F)(F)F)cc1)c1ccc(OCCCN2CCOCC2)cc1
26 | 1360 nM | – | CN(C)C(=O)COc1ccc(C(=O)/C=C/c2ccncc2)cc1

Row | Structure (SMILES) | EC50 [1] | Activity [2]
27 | CN1CCN(C(=O)COc2ccc(C(=O)/C=C/c3ccccc3F)cc2)CC1 | 1540 nM | –
28 | CN1CCN(C(=O)COc2ccc(C(=O)/C=C/c3ccccc3)cc2)CC1 | 1800 nM | –
29 | CN1CCN(C(=O)COc2ccc(C(=O)/C=C/c3ccccc3Cl)cc2)CC1 | 970 nM | –
30 | COc1ccccc1/C=C/C(=O)c1ccc(OCC(=O)N2CCN(C)CC2)cc1 | 1910 nM | –
